# Reference: PubChem BioAssay
# Activity calls are given as the source filed them.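 Rule for the calls, unless noted: active = GFP response above 150% of the DMSO level; inconclusive = fewer than 70 events counted for a yeast strain; inactive = the rest.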
# Experiments:
# [1] = hit retest on RPL19A-GFP reporter strain – cell-based, S. cerevisiae, flow cytometry, cherry picks, mother/daughter gates, confirmation (AID 2270;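 active = GFP response below 50% of the DMSO control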); conditions: 3 h, at 10 µM, stronger effect = lower value, 100 = same GFP as DMSO wells
# [2] = yeast TOR pathway reporter LAP4-GFP change – cell-based, cherry picks, flow cytometry, mother/daughter gates, confirmation (AID 2271;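 active = GFP response above 150% of the DMSO control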;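 note: ratio of sample to DMSO plate mean so 100% equals DMSO level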); conditions: S. cerevisiae LAP4-GFP strain, 3 h, at 10 µM, stronger effect = higher value, 100 means same as DMSO control
# Outline: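 Material – Alexa Fluor 633-labelled Saccharomyces cerevisiae GFP-fusion strain, single-plex · Incubation – compound exposure 3 h at 30 °C, end-over-end rotation · Measured by – GFP by flow cytometry · Measure – median GFP fluorescence as percent of plate-mean DMSO wells · Control set – positive rapamycin (400 ng/mL), negative DMSO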
# [3] = TOR pathway reporter MEP2-GFP, retest of hits – S. cerevisiae, flow cytometry GFP, cherry picks, confirmation (AID 2272;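 active = GFP response above 150% of the DMSO control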;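 note: ratio of well signal to plate DMSO mean so 100% equals DMSO level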); conditions: S. cerevisiae MEP2-GFP strain, 3 h, at 10 µM, stronger effect = higher value
# [4] = yeast AGP1-GFP fluorescence change, single-dose – cell-based, flow cytometry, S. cerevisiae, cherry picks, confirmation (AID 2273);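 note: median GFP channel fluorescence over the whole cell population gate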; conditions: S. cerevisiae AGP1-GFP strain, 3 h, at 10 µM
# [5] = TOR pathway CIT2 reporter hit retest – S. cerevisiae, GFP fusion, cherry picks, mother/daughter gates, confirmation (AID 2274); conditions: S. cerevisiae CIT2-GFP strain, flow cytometry, 3 h, at 10 µM, stronger effect = higher value
# [6] = measured here: daughter cell gate
# [7] = measured here: mother cell gate
# [8] = measured here: daughter cell gate response
# [9] = measured here: mother cell gate response
SMILES,GFP response vs DMSO [1],"GFP response vs DMSO [1, 6] [%]","GFP response vs DMSO [1, 7] [%]",GFP response relative to DMSO [2],"GFP response relative to DMSO [2, 8] [%]","GFP response relative to DMSO [2, 9] [%]",GFP response vs DMSO [3],"GFP response, % of DMSO [4]","GFP response, % of DMSO [5]","GFP response, % of DMSO [5, 6] [%]","GFP response, % of DMSO [5, 7] [%]"
CCc1nn2c(N3CCOCC3)cc(C)nc2c1-c1ccc(F)cc1,99.8% (inactive),99.8,98.4,104% (inactive),104,104,106% (inactive),98.6% (inactive),95.8% (inactive),101,94.9
COc1cc(/C=C2\N=C(c3c(-c4ccccc4)noc3C)OC2=O)ccc1OC(C)=O,98.6% (inactive),100,98.9,91.5% (inactive),92.8,89.7,100% (inactive),99.3% (inactive),103% (inactive),103,101
Cc1ccc(NC(=O)COc2ccc(Br)cc2C)cc1,99.5% (inactive),97.3,100,107% (inactive),102,104,104% (inactive),96.7% (inactive),97.8% (inactive),98.3,95.6
COc1ccc(OC)c(CNC(=O)CCC(=O)N2Cc3cccc(OC)c3Oc3ncccc32)c1,102% (inactive),100,101,90.6% (inactive),94.2,95.2,105% (inactive),109% (inactive),102% (inactive),101,103
CN1CCN(C(=O)CC2C(=O)NCCN2Cc2ccc(-c3ccccc3)cc2)CC1 (configuration not stated),96.2% (inactive),96.2,98.5,100% (inactive),102,99.5,97.5% (inactive),99.7% (inactive),97.8% (inactive),100,99.1
CCOC(=O)C1=C(c2ccccc2)NC(=S)NC1c1cc([N+](=O)[O-])ccc1OC (configuration not stated),94% (inactive),92.6,96.4,97.9% (inactive),97.6,97.2,96.2% (inactive),95.2% (inactive),99.7% (inactive),101,99.7
Cc1ccc(/C=C2\SC(=S)N(CC3CCCO3)C2=O)o1 (configuration not stated),93.8% (inactive),94.2,93.5,189% (active),167,194,143% (inactive),100% (inactive),98.6% (inactive),97.6,98.2
COCCN1C2=C(COC(C)(C)C2)C(=S)NC1c1ccccc1 (configuration not stated),98% (inactive),98.9,99,94.1% (inactive),96,94,107% (inactive),99.1% (inactive),107% (inactive),108,108
O=C(N/N=C/c1ccc(OCCCF)cc1)c1cc(OCC(F)(F)F)ccc1OCC(F)(F)F,98% (inactive),100,98.2,97.4% (inactive),98.7,101,102% (inactive),97.2% (inactive),95.2% (inactive),94.8,97.7
Cc1ccc(Cl)cc1N1CCN(C(=O)CSc2ccsc2[N+](=O)[O-])CC1,98% (inactive),97.4,97.8,97% (inactive),95.9,96.2,101% (inactive),99.4% (inactive),100% (inactive),99.2,99.3
Cc1ccc(C(=O)Sc2cccccc2=O)cc1,101% (inactive),99.4,99,313% (active),281,315,132% (inactive),104% (inactive),90.9% (inactive),93.7,84.8
O=C(Nc1cccc(O)c1)c1ccccc1,94.6% (inactive),96.1,96.4,95.4% (inactive),97.6,95.1,98.3% (inactive),101% (inactive),98.3% (inactive),101,97.3
CNc1nc(-c2ccccc2)cc(C(F)(F)F)c1C#N,97.4% (inactive),95.3,92.9,96.2% (inactive),95.6,93.1,104% (inactive),102% (inactive),102% (inactive),99.7,98.7
CN(CCCS(=O)(=O)[O-])c1ccc(/C=C/c2ccc3ccccc3[n+]2C)cc1,101% (inactive),100,101,102% (inactive),102,104,111% (inactive),99.6% (inactive),106% (inactive),106,106
Cc1ccc(-c2csc3ncn(Cc4ccc(C(=O)O)cc4)c(=O)c23)cc1C,98.8% (inactive),97.3,99,117% (inactive),114,120,105% (inactive),116% (inactive),106% (inactive),105,107
O=S(=O)(CCN(CCS(=O)(=O)C(F)(F)F)CC1CCCO1)C(F)(F)F (configuration not stated),92.9% (inactive),96.2,86.3,219% (active),179,210,118% (inactive),94.5% (inactive),111% (inactive),115,96.8
O=C(NCc1ccc2c(c1)OCO2)c1nc(S(=O)(=O)Cc2ccccc2F)ncc1Cl,99.1% (inactive),99.3,97.8,101% (inactive),104,102,103% (inactive),100% (inactive),94.4% (inactive),94,96
O=C1c2cccc3c([N+](=O)[O-])ccc(c23)C(=O)N1CCc1ccccn1,103% (inactive),104,99.2,164% (active),157,156,286% (active),120% (inactive),158% (active),156,144
O=C(NC(=S)NNC(=O)c1ccc(Cl)cc1Cl)c1cccnc1,102% (inactive),103,102,97.3% (inactive),96.6,98.2,101% (inactive),104% (inactive),98.4% (inactive),100,96.7
O=S(=O)(c1ccccc1)N1N=C(c2ccccc2)CC1c1ccccc1 (configuration not stated),105% (inactive),105,103,97% (inactive),97.5,97.3,112% (inactive),99.4% (inactive),106% (inactive),108,104
CCCn1c(=O)c(C(=O)Nc2ccccc2C(=O)OCC)c(O)c2ccccc21,95.1% (inactive),96.7,95.2,95.3% (inactive),94.4,97.4,108% (inactive),110% (inactive),100% (inactive),103,100
CN1CCN(CCCCOc2ccccc2C=O)CC1,99.5% (inactive),97.8,101,97.4% (inactive),97.2,99.3,104% (inactive),102% (inactive),97.8% (inactive),94.8,98.7
CCN(CC)c1ccc(/C=C/c2ccc3ccc(OC)cc3[n+]2CC)cc1,102% (inactive),101,101,117% (inactive),113,119,133% (inactive),98.9% (inactive),107% (inactive),110,104
CCn1c(=O)c(C(=O)NCCc2ccccc2)c(O)c2ccccc21,98.5% (inactive),99.8,98.8,95.3% (inactive),96,97.4,103% (inactive),108% (inactive),98.6% (inactive),99.3,98.2
CCCn1c(=O)c(C(=O)Nc2ccccc2)c(O)c2ccccc21,96.7% (inactive),96.4,95.6,100% (inactive),97.5,98.4,99.3% (inactive),96.6% (inactive),98.6% (inactive),95.8,97.1
Cc1ccc(C(=O)O)cc1N1C(=O)c2cccc3cc(Br)cc(c23)C1=O,101% (inactive),98.6,100,102% (inactive),99.1,105,103% (inactive),101% (inactive),97.3% (inactive),97.4,98.1
COc1cc(NC(=O)c2c(OC)cccc2OC)ccc1NC(=O)c1cc2ccccc2o1,96% (inactive),95.5,96.5,109% (inactive),104,108,102% (inactive),95.4% (inactive),96.4% (inactive),98.3,93.3
